Assay outcomes: PubChem BioAssay, Broad Institute
HIV Env fusion = inhibitors of HIV-1 Env-driven cell-cell fusion, primary screen, HeLa-JRFL effector, CEM21 target cells, luciferase | inhibition, % at 12.3 µM | 360,000 compounds, 1.1% hits | AID 651610, 2012;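 active = mean replicate inhibition score of at least 50 and every replicate individually at or above 50; inconclusive = only one of the two criteria met; inactive = mean below 50 and not all replicates reaching 50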;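 note: 0% = plate neutral controls and 100% = maraviroc near 300 nM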
CDK5 p35 inh = inhibitors of human CDK5/p35 kinase, primary screen, biochemical, single concentration; Recombinant CDK5/p35, ADP-Glo luminescence, 60 min; inhibition, % at 10 µM; 330,000 compounds, 0.01% hits;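 active = highest replicate inhibition of at least 50% and at least 75% of replicates reaching 50%; inconclusive = only one of the two criteria met; inactive = both criteria failed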;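 note: plate controls were DMSO neutral control for no effect and GW8510 at 10 µM for full effect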
Target sequence (Q00535 whole entry, looked up): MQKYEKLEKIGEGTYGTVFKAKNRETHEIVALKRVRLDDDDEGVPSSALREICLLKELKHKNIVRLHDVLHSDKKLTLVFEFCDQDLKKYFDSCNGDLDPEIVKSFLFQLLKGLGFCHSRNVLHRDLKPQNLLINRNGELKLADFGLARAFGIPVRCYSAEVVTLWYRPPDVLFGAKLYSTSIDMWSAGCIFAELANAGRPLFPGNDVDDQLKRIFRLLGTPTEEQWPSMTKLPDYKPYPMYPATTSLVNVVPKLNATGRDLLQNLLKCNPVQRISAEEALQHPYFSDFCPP
Target sequence (Q15078 whole entry, looked up): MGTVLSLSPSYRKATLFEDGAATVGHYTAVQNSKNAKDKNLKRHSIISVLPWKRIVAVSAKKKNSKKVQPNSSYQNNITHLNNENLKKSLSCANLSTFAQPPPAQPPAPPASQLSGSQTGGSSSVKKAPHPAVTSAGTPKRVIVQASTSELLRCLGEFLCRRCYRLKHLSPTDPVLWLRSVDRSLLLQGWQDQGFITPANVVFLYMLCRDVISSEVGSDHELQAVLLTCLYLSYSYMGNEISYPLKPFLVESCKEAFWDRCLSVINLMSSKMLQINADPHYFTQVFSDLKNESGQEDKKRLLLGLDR
Cneo AK release = Cryptococcus neoformans cell lysis inducers, primary screen, AK release luminescence, single concentration; lysis activity, % at 15 µM; AID 651654, 2012; 360,000 compounds, 0.2% hits; C. neoformans lysis, adenylate kinase release luminescence, 4 h; normalised: neutral wells 0, clomiphene wells 100;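 active = mean lysis activity across replicates of at least 80%, whatever share of replicates individually reach that level; inactive = mean lysis activity below 80%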
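Material – log-phase Cryptococcus neoformans yeast cells · Input – 5 × 10^6 yeast cells/mL · Medium – fresh YPD growth medium · Doses – single compound concentration per well · Timing – static 4 h at 37 °C with compound, 1 h detection · Detection – adenylate kinase release luminescence · Read-out – signal increase indicating cell lysis · Control set – Clomiphene as positive lysis control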
PAX8 inh HTS = inhibitors of PAX8-driven TPO luciferase reporter, primary screen, RMG-I cells, single concentration | SteadyGlo, 24 h | inhibition, % at 12.6 µM | 360,000 compounds, 1.2% hits;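 active = mean replicate inhibition at least 60% with every replicate also reaching 60%; inconclusive = only one of the two criteria is met; inactive = mean below 60% and not all replicates reaching 60%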;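 note: luciferase light reporting Pax8 driven TPO promoter activity; plate controls were median of neutral control wells for no effect and mitoxantrone controls for full effect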
GSIS activator = GLuc luminescence reporter in INS-1E cells, primary screen for activators of glucose-dependent secretion of insulin; activation, % at 16.6 µM; INS-1E GLuc reporter insulin secretion, 2-3 h; 370,000 compounds, 0.61% hits;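 active = lowest replicate activation of at least 40%, so every replicate reaches that level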;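 note: 0% = median of neutral control wells and 100% = median of IBMX positive control wells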
dFosB activator = activators of delta FosB homodimer, primary screen, biochemical, fluorescence polarization, TAMRA-CDK5 oligo, single point; Protein FosB (Mus musculus), P13346; purified delta FosB; percent of positive-control signal above neutral wells; activation, % at 25 µM; 340,000 compounds, 0.99% hits;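 active = mean activation above about 17%, with every replicate also reaching it, limit read from the data, passing the limit was not always enough; inconclusive = only one of the two conditions met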
Active calls of the source: *; ? = inconclusive; . = no result given; ! = not confirmed by another sample; [ ] = remark or other dose. In the library only some 2.9% were active in any assay of this set; here they are far more common.

SMILES | HIV Env fusion | CDK5 p35 inh | Cneo AK release | PAX8 inh HTS | GSIS activator | dFosB activator
O=C(C[C@H]1CC[C@H]2[C@@H](COC[C@@H](O)CN2S(=O)(=O)c2ccccc2F)O1)NCc1ccccc1F | 33.3[16.7 µM] | . | -0.8 | -4.9 | 7.3 | .
O=c1[nH]nnc2c1ncn2C1OC(CO)C(O)C1O (configuration not stated) | ? | . | 2.6 | 96.7* | 8.9 | .
Cc1ccc(C(=O)O/N=C(\N)c2ccccn2)cc1C | 51.7 | 6.8 | -11.3 | 82.6* | 8.6 | 4.0
NC1=NC[C@H](Cc2ccccc2)N1CCCCC1CCCCC1 | 18.6 | 1.0 | -1.1 | 6.9 | 469.5* | -2.8
COc1ccc(C)cc1S(=O)(=O)Nc1cccc(-c2cn3cccnc3n2)c1 | 3.0 | -1.8 | 1.6 | 8.6 | -3.6 | -19.0
O=C(C[C@@H]1C[C@H]2c3cc(NC(=O)Nc4ccccc4)ccc3O[C@H]2[C@H](CO)O1)NCc1cccnc1 | 62.8*[16.7 µM] | . | 0.7 | 7.7 | -10.4 | .
CCNC(=O)C[C@H]1CC[C@@H]2[C@H](COc3ccc(NS(C)(=O)=O)cc3C(=O)N2C)O1 | 5.2[16.7 µM] | . | 4.5 | 2.7 | 7.4 | .
CO[C@@H]1CN(C)C(=O)c2ccc(NC(=O)C3CC3)cc2OC[C@H](C)N(C(=O)c2ccncc2)C[C@H]1C | 2.7[16.7 µM] | . | 80.7* | -15.0 | 16.0 | .
O=C1c2ccccc2C(=O)c2c(Nc3ccc(CCO)cc3)ccc(O)c21 | -51.5 | -0.7 | -6.4 | 32.9 | -17.6 | -2.2
O=C(Nc1ccc(F)cc1)N1CC(=O)N2[C@H](CO)[C@H](c3ccc(C#Cc4ccc(F)cc4)cc3)[C@H]2C1 | . | . | . | -15.1 | -0.5 | .
C/C(=N/NC(=O)c1ccc(C(C)(C)C)cc1)c1ccccn1 | -40.5 | -0.6 | -2.8 | 13.5 | 3.8 | -21.6
O=C(O)CCCNC(=O)C(c1ccccc1)c1ccccc1 | 7.5 | -0.2 | . | 163.5*! | -10.0 | 1.7
C/C(=N/NC(=O)c1ccc2c(c1)OCO2)c1ccc(Br)s1 | -10.7 | -0.1 | . | -104.4 | 3.7 | 7.8
O=C(c1ccccc1)N1CC2(C1)[C@H](c1ccccc1)[C@H](CO)N2Cc1cc(F)ccc1F | . | . | . | 10.2 | -24.6 | .
C[C@@H]1CN([C@H](C)CO)C(=O)c2cccc(NC(=O)C3CC3)c2O[C@H]1CN(C)Cc1ccc(C(=O)O)cc1 | -13.4[16.7 µM] | . | 97.0* | -52.5 | 6.0 | .
CCOP(=O)(OCC)c1nc(-c2cccc3ccccc23)oc1NCCc1ccc(OC)cc1 | 62.7* | 1.1 | 0.8 | 8.7 | -17.4 | -10.3
C[C@@H]1CN([C@@H](C)CO)S(=O)(=O)c2ccc(C#Cc3ccccc3)cc2O[C@@H]1CN(C)C(=O)Nc1ccc2c(c1)OCO2 | -38.4[16.7 µM] | . | 14.4 | 39.6 | -18.5 | .
C[C@@H]1CN([C@H](C)CO)S(=O)(=O)c2ccc(C#Cc3ccncc3)cc2O[C@@H]1CN(C)C(=O)Nc1ccc2c(c1)OCO2 | . | . | -2.2 | 69.6* | -7.4 | .
C=CCn1c(SCC(=O)NCCC2=CCCCC2)nc2ccc(Cl)cc2c1=O | 62.5* | 0.0 | 2.3 | 26.9 | . | -1.8
N=c1ccn(CC(=O)c2ccc(-c3ccccc3)cc2)cc1 | 68.7* | -0.1 | . | 82.8* | -25.4 | -4.5
CCC(=O)Nc1cc2nn(-c3ccc(OC)cc3)nc2cc1C | . | 2.0 | -1.7 | . | 107.8* | -3.5
CC(C)(C)c1ccc(C(=O)O/N=C(\N)c2ccccn2)cc1 | -32.8 | 0.4 | -9.2 | 69.5* | -12.7 | -8.5
CNC[C@@H]1Oc2c(NC(=O)Nc3ccc4c(c3)OCO4)cccc2C(=O)N([C@H](C)CO)C[C@H]1C | -4.2[16.7 µM] | . | -10.6 | -20.2 | 5.7 | .
O=C(CCc1ccccc1)NNC(=O)Nc1cccc(Cl)c1 | 10.9 | 1.1 | -0.6 | 0.9 | -17.1 | -0.4
COc1ccccc1C1=NNC(=Nc2cccc(S(=O)(=O)N(C)C)c2)SC1 | 40.7 | 0.4 | -0.8 | 84.1* | 6.3 | -1.4
SMILES | HIV Env fusion | CDK5 p35 inh | Cneo AK release | PAX8 inh HTS | GSIS activator | dFosB activator
Cc1ccc(S(=O)(=O)Nc2ccc3c(c2)C(=O)N([C@H](C)CO)C[C@H](C)[C@@H](CN(C)S(=O)(=O)c2ccc(Cl)cc2)OCCCC[C@H](C)O3)cc1 | 31.2[16.7 µM] | . | -0.8 | 94.9* | 23.9 | .
CN(C(=O)c1cccc(NC(=O)Cc2cccc(NC(=O)C3CCCN(C(=O)C4CCC4)C3)c2)c1)C1CCC1 (configuration not stated) | 85.3* | 0.2 | 2.6 | -24.9 | -6.6 | -11.7
O=C(C[C@@H]1CC[C@H](NC(=O)c2ccccn2)[C@@H](CO)O1)NCc1cc(F)cc(F)c1 | 1.9[16.7 µM] | . | 38.2 | -6.3 | 9.0 | .
CO[C@@H]1CN(C)C(=O)c2cc(NC(=O)c3ccccc3F)ccc2OC[C@@H](C)N(C(C)=O)C[C@H]1C | 5.4[16.7 µM] | . | 48.8 | 9.1 | 13.9 | .
COc1ccc(/C=N/c2c(-c3ccc(OC)cc3)nc3n2CCS3)cc1 | . | 1.6 | 0.3 | . | . | -7.2
COc1ccc(-c2ccc3c(c2)[C@H]2[C@H](CCN2S(=O)(=O)c2ccccc2C)[C@H](CO)N3C)cc1 | . | . | -26.7 | 69.4* | 5.9 | .
Cc1ccc(-c2nnc(NCc3ccccc3)c3ccccc23)cc1 | 18.6 | -0.9 | 1.2 | -2.4 | -29.0 | -6.9
Cn1cnc(S(=O)(=O)N2C[C@H](O)COC[C@@H]3O[C@@H](CC(=O)NC4CCCC4)CC[C@H]32)c1 | . | . | -0.9 | -16.1 | -6.6 | .
Cc1cc(C)cc(OCC(O)CN2CCC(CN3C(=O)c4cccc5cccc(c45)C3=O)CC2)c1 (configuration not stated) | 3.4 | 0.9 | 26.9 | 67.4* | -21.8 | 51.9*
CCN1[C@H](C(=O)N2CCCCC2)[C@@H](CO)[C@@H]2Cn3c(ccc(-c4cccc(F)c4)c3=O)[C@@H]21 | 19.9[16.7 µM] | . | -1.1 | . | -5.7 | .
COc1ccc(-c2csc3ncnc(Sc4nnnn4C)c23)cc1 | 42.2 | 1.2 | -5.3 | 101.5* | 12.5 | -3.3
CN1c2ccc(-c3ccc(F)cc3)cc2[C@H]2[C@H](CCN2S(=O)(=O)c2cccc(F)c2)[C@H]1CO | . | . | 103.6* | 3.9 | -4.9 | .
COc1ccc(OCc2nnc3n2N=C(c2ccc(C)cc2)CS3)cc1 | -30.5 | 0.5 | 0.6 | -6.1 | 4.7 | -13.1
COCCCn1c(SCc2ccc(OC)cc2)nc2cc(OC)c(OC)cc2c1=N | 56.7* | -3.1 | 0.0 | . | . | -8.0
O=C(C[C@@H]1CC[C@H]2[C@@H](COC[C@@H](O)CN2Cc2cccc(C(F)(F)F)c2)O1)NCc1ccc(F)cc1 | . | . | -6.4 | 97.7* | -9.9 | .
